Here are results for 31 molecules from PubChem BioAssay AID652011 (Sanford-Burnham Center for Chemical Genomics, 2013).

Structures are written as SMILES. “And” between values parts separate entries of the source, which are not always exact repeats. Identical values can stand only once.

Chain of Hypoxia-inducible factor 1-alpha (Homo sapiens) (Q16665 whole entry, looked up): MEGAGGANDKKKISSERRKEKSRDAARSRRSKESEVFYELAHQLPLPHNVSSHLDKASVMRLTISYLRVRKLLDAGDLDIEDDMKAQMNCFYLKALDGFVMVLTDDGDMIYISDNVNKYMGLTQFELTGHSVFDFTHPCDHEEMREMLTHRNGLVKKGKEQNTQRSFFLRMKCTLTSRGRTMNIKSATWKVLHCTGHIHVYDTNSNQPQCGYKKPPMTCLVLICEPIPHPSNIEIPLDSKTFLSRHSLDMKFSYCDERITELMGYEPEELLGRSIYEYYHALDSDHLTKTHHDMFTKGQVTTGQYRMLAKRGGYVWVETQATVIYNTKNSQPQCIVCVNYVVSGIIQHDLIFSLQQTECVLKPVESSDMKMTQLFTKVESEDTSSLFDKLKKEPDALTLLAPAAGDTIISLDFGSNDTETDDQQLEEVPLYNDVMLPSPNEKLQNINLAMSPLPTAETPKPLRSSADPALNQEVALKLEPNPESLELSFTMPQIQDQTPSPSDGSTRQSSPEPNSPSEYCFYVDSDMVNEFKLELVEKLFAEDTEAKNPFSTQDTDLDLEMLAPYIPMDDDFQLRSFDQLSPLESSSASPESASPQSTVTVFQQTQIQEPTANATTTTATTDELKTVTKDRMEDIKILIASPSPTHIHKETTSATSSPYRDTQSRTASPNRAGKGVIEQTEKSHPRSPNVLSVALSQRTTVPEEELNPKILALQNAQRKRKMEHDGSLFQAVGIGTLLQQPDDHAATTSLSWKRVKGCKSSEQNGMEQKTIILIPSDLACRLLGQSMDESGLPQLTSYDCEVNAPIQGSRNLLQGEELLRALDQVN

This test deals with Hypoxia-inducible factor 1-alpha (Homo sapiens) (UniProt Q16665). In words: HIF-1a and HIF-2a reporter inhibitors, SAR follow-up, cell-based, luminescence, MIAPaCa-2, 786-0, panel (AID 652011). Conditions: MIAPaCa-2/PANC HIF reporter, luciferase luminescence, desferoxamine, overnight, HIF1a, run 1; at 99 µM (top of the series). An outline of the steps: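 Reagent: Desferoxamine added before compound | Doses: Compounds from 10 mM and 0.3125 mM stocks, 1% DMSO final | Times: Overnight seeding and compound exposure, 37 °C, 5% CO2, 10-min detection | Measured by: One-Glo luciferase luminescence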
The inhibition is the change of the read-out against control, counted positive when it falls. With `CCCCc1ccc(-c2noc(CCC(=O)NCC)n2)cc1`, the inhibition was -6.32%.

Consider `CC(C)CNC(=O)CCc1nc(-c2ccc(C(C)(C)C)cc2)no1`, for which the inhibition was -21.6%.

Turning to `CCC(C)NC(=O)CCc1nc(-c2ccc(C(C)(C)C)cc2)no1` (stereo unspecified), the inhibition is -78.9%.

Turning to `CCNC(=O)CCc1nc(-c2ccc(C(C)C)cc2)no1`, the inhibition is -33%.

Consider `CC(C)c1ccc(-c2noc(CCC(=O)NC3CC3)n2)cc1`, for which the inhibition is -58.4%.

With `CCCCc1ccc(-c2noc(CCC(=O)NC(C)(C)C)n2)cc1`, the inhibition was determined as 86.1%.

Consider `O=C(CCc1nc(-c2ccccc2)no1)NC1CC1`, for which the inhibition was -33.5%.

For the molecule `CCNC(=O)CCc1nc(-c2cccc(F)c2)no1`, the inhibition was -22%.

For the molecule `CCOc1ccc(-c2noc(CCC(=O)NC)n2)cc1`, the inhibition was -41.9%.

On to `CN(C)C(=O)CCc1nc(-c2ccc(C(C)(C)C)cc2)no1`, for which the inhibition is -59.6% and -77.5%.

`CCNC(=O)CCc1nc(-c2ccc(CC)cc2)no1`: the inhibition was -35.2%.

For the molecule `CCOc1ccc(-c2noc(CCC(=O)O)n2)cc1`, the inhibition amounted to 73.4%.

Consider `CC(C)(C)c1ccc(-c2noc(CCC(=O)NC3CCCCC3)n2)cc1`, for which the inhibition turned out to be 41.6%.

For the molecule `CNC(=O)CCc1nc(-c2ccc(OC)cc2)no1`, the inhibition was -51.1%.

For `CC(C)(C)c1ccc(-c2noc(CCC(=O)N3CCCCC3)n2)cc1`, the inhibition turned out to be 102%.

In the case of `CCNC(=O)CCc1nc(-c2ccc(C(C)(C)C)cc2)no1`, the inhibition was -11.3% and -13.8%.

As for `CC(C)(C)c1ccc(-c2noc(CCC(N)=O)n2)cc1`, the inhibition is 8.32% and -17.9%.

For the molecule `COc1cccc(NC(=O)CCc2nc(-c3ccc(C(C)(C)C)cc3)no2)c1`, the inhibition is 74.5%.

Consider `CCCCc1ccc(-c2noc(CCC(=O)NC)n2)cc1`, for which the inhibition is -40.2%.

For the molecule `CCNC(=O)CCc1nc(-c2cccc(C)c2)no1`, the inhibition was -31.4%.

With `CNC(=O)CCc1nc(-c2ccc(C)cc2)no1`, the inhibition turned out to be 8.42%.

Turning to `CCNC(=O)CCc1nc(-c2cccc(OC)c2)no1`, the inhibition is -42.1%.

Turning to `CCNC(=O)CCc1nc(-c2ccc(OCC)cc2)no1`, the inhibition is -79.8%.

Regarding `CC(C)(C)c1ccc(-c2noc(CCC(=O)N3CCOCC3)n2)cc1`, the inhibition is -34.2%.

In the case of `CNC(=O)CCc1nc(-c2ccc(Cl)cc2)no1`, the inhibition was -25.6%.

As to `CC(C)(C)c1ccc(-c2noc(CCC(=O)O)n2)cc1`, the inhibition came to 94.7%.

In the case of `CC(C)(C)c1ccc(-c2noc(CCC(=O)NCC3CCCO3)n2)cc1` (stereo unspecified), the inhibition was -24.5%.

With `CC(C)(C)c1ccc(-c2noc(CCC(=O)NC3CC3)n2)cc1`, the inhibition is -50.8%.

On to `CCc1ccc(-c2noc(CCC(=O)NC(C)CC)n2)cc1` (stereo unspecified), for which the inhibition was -51.7%.

Consider `CC(C)(C)c1ccc(-c2noc(CCC(=O)NC3CCC3)n2)cc1`, for which the inhibition is 31.6%.

For the molecule `CNC(=O)CCc1nc(-c2ccc(F)cc2)no1`, the inhibition is -42.8%.
